Test results as given in ChEMBL document CHEMBL5058577, “EUbOPEN Chemogenomics Library 2 (Multiplex)” (2022).

Tested on: Fibroblast
Assay: Multiplex assay against human fibroblast
Type: toxicity, cell-based
Outline: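 Tubulin, mitochondrial-mass and membrane-permeability phenotypes are per cents of healthy-nucleus cells. Cells were gated by CellPathfinder machine learning into Hoechst high-intensity objects or normal cells, normal cells into healthy, pyknosed or fragmented nuclei, and pyknosed cells into mitotic or apoptotic. Before that, live cells stained at seeding with Hoechst33342, BioTracker Green Microtubule Cytoskeleton Dye, MitoTracker Red and Annexin V Alexa Fluor 680 were imaged on a CQ1 microscope at 37°C and 5% CO2 after compound addition.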

[1] = 12 h, 1 µM, compound concentration 1 uM, replicate 1
[2] = 12 h, 1 µM, compound concentration 1 uM, replicate 2
[3] = 12 h, 10 µM, compound concentration 10 uM, replicate 1
[4] = 12 h, 10 µM, compound concentration 10 uM, replicate 2
[5] = 24 h, 1 µM, compound concentration 1 uM, replicate 1
[6] = 24 h, 1 µM, compound concentration 1 uM, replicate 2
[7] = 24 h, 10 µM, compound concentration 10 uM, replicate 1
[8] = 24 h, 10 µM, compound concentration 10 uM, replicate 2
[9] = 48 h, 1 µM, compound concentration 1 uM, replicate 1
[10] = 48 h, 1 µM, compound concentration 1 uM, replicate 2
[11] = 48 h, 10 µM, compound concentration 10 uM, replicate 1
[12] = 48 h, 10 µM, compound concentration 10 uM, replicate 2

Structure (SMILES): CC(=O)NCCc1c(Cc2ccccc2)[nH]c2ccccc12 [LUZINDOLE]
- Population Apoptotic (%) [1]: 41%
- Population Fragmented Nuclei (%) [1]: 15%
- Population Healthy Nuclei (%) [1]: 65%
- Population Hoechst High Intensity Objects (%) [1]: 1%
- Population Membrane Permeable-Phenotype (%) [1]: 2%
- Population Mitochondria Different-Phenotype (%) [1]: 7%
- Population Mitotic Cells (%) [1]: 58%
- Population Normal (%) [1]: 98%
- Population Pyknosed Nuclei (%) [1]: 18%
- Population Tubulin-Different-Phenotype (%) [1]: 30%
- Total Cell Count [1]: 129
- Population Apoptotic (%) [2]: 40%
- Population Fragmented Nuclei (%) [2]: 25%
- Population Healthy Nuclei (%) [2]: 39%
- Population Hoechst High Intensity Objects (%) [2]: 4%
- Population Membrane Permeable-Phenotype (%) [2]: 9%
- Population Mitochondria Different-Phenotype (%) [2]: 11%
- Population Mitotic Cells (%) [2]: 59%
- Population Normal (%) [2]: 95%
- Population Pyknosed Nuclei (%) [2]: 34%
- Population Tubulin-Different-Phenotype (%) [2]: 50%
- Total Cell Count [2]: 134
- Population Apoptotic (%) [3]: 19%
- Population Fragmented Nuclei (%) [3]: 15%
- Population Healthy Nuclei (%) [3]: 69%
- Population Hoechst High Intensity Objects (%) [3]: 2%
- Population Membrane Permeable-Phenotype (%) [3]: 2%
- Population Mitochondria Different-Phenotype (%) [3]: 7%
- Population Mitotic Cells (%) [3]: 80%
- Population Normal (%) [3]: 97%
- Population Pyknosed Nuclei (%) [3]: 15%
- Population Tubulin-Different-Phenotype (%) [3]: 42%
- Total Cell Count [3]: 140
- Population Apoptotic (%) [4]: 21%
- Population Fragmented Nuclei (%) [4]: 26%
- Population Healthy Nuclei (%) [4]: 59%
- Population Membrane Permeable-Phenotype (%) [4]: 13%
- Population Mitochondria Different-Phenotype (%) [4]: 4%
- Population Mitotic Cells (%) [4]: 78%
- Population Pyknosed Nuclei (%) [4]: 13%
- Population Tubulin-Different-Phenotype (%) [4]: 32%
- Total Cell Count [4]: 105
- Population Apoptotic (%) [5]: 54%
- Population Fragmented Nuclei (%) [5]: 21%
- Population Healthy Nuclei (%) [5]: 61%
- Population Hoechst High Intensity Objects (%) [5]: 0%
- Population Membrane Permeable-Phenotype (%) [5]: 0%
- Population Mitochondria Different-Phenotype (%) [5]: 3%
- Population Mitotic Cells (%) [5]: 45%
- Population Normal (%) [5]: 99%
- Population Pyknosed Nuclei (%) [5]: 16%
- Population Tubulin-Different-Phenotype (%) [5]: 13%
- Total Cell Count [5]: 134
- Population Apoptotic (%) [6]: 45%
- Population Fragmented Nuclei (%) [6]: 25%
- Population Healthy Nuclei (%) [6]: 47%
- Population Hoechst High Intensity Objects (%) [6]: 5%
- Population Membrane Permeable-Phenotype (%) [6]: 8%
- Population Mitochondria Different-Phenotype (%) [6]: 8%
- Population Mitotic Cells (%) [6]: 54%
- Population Normal (%) [6]: 94%
- Population Pyknosed Nuclei (%) [6]: 26%
- Population Tubulin-Different-Phenotype (%) [6]: 50%
- Total Cell Count [6]: 137
- Population Apoptotic (%) [7]: 47%
- Population Fragmented Nuclei (%) [7]: 15%
- Population Healthy Nuclei (%) [7]: 67%
- Population Hoechst High Intensity Objects (%) [7]: 2%
- Population Membrane Permeable-Phenotype (%) [7]: 1%
- Population Mitochondria Different-Phenotype (%) [7]: 5%
- Population Mitotic Cells (%) [7]: 52%
- Population Normal (%) [7]: 97%
- Population Pyknosed Nuclei (%) [7]: 17%
- Population Tubulin-Different-Phenotype (%) [7]: 29%
- Total Cell Count [7]: 138
- Population Apoptotic (%) [8]: 23%
- Population Fragmented Nuclei (%) [8]: 27%
- Population Healthy Nuclei (%) [8]: 59%
- Population Hoechst High Intensity Objects (%) [8]: 3%
- Population Membrane Permeable-Phenotype (%) [8]: 5%
- Population Mitochondria Different-Phenotype (%) [8]: 3%
- Population Mitotic Cells (%) [8]: 76%
- Population Normal (%) [8]: 96%
- Population Pyknosed Nuclei (%) [8]: 12%
- Population Tubulin-Different-Phenotype (%) [8]: 33%
- Total Cell Count [8]: 105
- Population Apoptotic (%) [9]: 75%
- Population Fragmented Nuclei (%) [9]: 15%
- Population Healthy Nuclei (%) [9]: 72%
- Population Hoechst High Intensity Objects (%) [9]: 5%
- Population Membrane Permeable-Phenotype (%) [9]: 2%
- Population Mitochondria Different-Phenotype (%) [9]: 3%
- Population Mitotic Cells (%) [9]: 25%
- Population Normal (%) [9]: 94%
- Population Pyknosed Nuclei (%) [9]: 12%
- Population Tubulin-Different-Phenotype (%) [9]: 24%
- Total Cell Count [9]: 134
- Population Apoptotic (%) [10]: 39%
- Population Fragmented Nuclei (%) [10]: 27%
- Population Healthy Nuclei (%) [10]: 55%
- Population Hoechst High Intensity Objects (%) [10]: 8%
- Population Membrane Permeable-Phenotype (%) [10]: 9%
- Population Mitochondria Different-Phenotype (%) [10]: 5%
- Population Mitotic Cells (%) [10]: 60%
- Population Normal (%) [10]: 91%
- Population Pyknosed Nuclei (%) [10]: 16%
- Population Tubulin-Different-Phenotype (%) [10]: 46%
- Total Cell Count [10]: 149
- Population Apoptotic (%) [11]: 80%
- Population Fragmented Nuclei (%) [11]: 19%
- Population Healthy Nuclei (%) [11]: 70%
- Population Hoechst High Intensity Objects (%) [11]: 3%
- Population Membrane Permeable-Phenotype (%) [11]: 0%
- Population Mitochondria Different-Phenotype (%) [11]: 3%
- Population Mitotic Cells (%) [11]: 20%
- Population Normal (%) [11]: 96%
- Population Pyknosed Nuclei (%) [11]: 10%
- Population Tubulin-Different-Phenotype (%) [11]: 34%
- Total Cell Count [11]: 147
- Population Apoptotic (%) [12]: 54%
- Population Fragmented Nuclei (%) [12]: 34%
- Population Healthy Nuclei (%) [12]: 54%
- Population Hoechst High Intensity Objects (%) [12]: 4%
- Population Membrane Permeable-Phenotype (%) [12]: 3%
- Population Mitotic Cells (%) [12]: 45%
- Population Normal (%) [12]: 95%
- Population Tubulin-Different-Phenotype (%) [12]: 50%
- Total Cell Count [12]: 111

Structure (SMILES): N[C@@]1(C(=O)O)CO[C@H]2[C@H](C(=O)O)[C@H]21 [LY-379268]
- Population Apoptotic (%) [1]: 22%
- Population Fragmented Nuclei (%) [1]: 17%
- Population Healthy Nuclei (%) [1]: 70%
- Population Hoechst High Intensity Objects (%) [1]: 1%
- Population Membrane Permeable-Phenotype (%) [1]: 0%
- Population Mitochondria Different-Phenotype (%) [1]: 2%
- Population Mitotic Cells (%) [1]: 77%
- Population Normal (%) [1]: 98%
- Population Pyknosed Nuclei (%) [1]: 11%
- Population Tubulin-Different-Phenotype (%) [1]: 25%
- Total Cell Count [1]: 156
- Population Apoptotic (%) [2]: 44%
- Population Fragmented Nuclei (%) [2]: 33%
- Population Healthy Nuclei (%) [2]: 43%
- Population Hoechst High Intensity Objects (%) [2]: 10%
- Population Membrane Permeable-Phenotype (%) [2]: 5%
- Population Mitochondria Different-Phenotype (%) [2]: 1%
- Population Mitotic Cells (%) [2]: 55%
- Population Normal (%) [2]: 89%
- Population Pyknosed Nuclei (%) [2]: 22%
- Population Tubulin-Different-Phenotype (%) [2]: 45%
- Total Cell Count [2]: 145
- Population Apoptotic (%) [3]: 29%
- Population Fragmented Nuclei (%) [3]: 15%
- Population Healthy Nuclei (%) [3]: 69%
- Population Hoechst High Intensity Objects (%) [3]: 3%
- Population Membrane Permeable-Phenotype (%) [3]: 0%
- Population Mitochondria Different-Phenotype (%) [3]: 3%
- Population Mitotic Cells (%) [3]: 70%
- Population Normal (%) [3]: 96%
- Population Pyknosed Nuclei (%) [3]: 14%
- Population Tubulin-Different-Phenotype (%) [3]: 19%
- Total Cell Count [3]: 187
- Population Apoptotic (%) [4]: 21%
- Population Healthy Nuclei (%) [4]: 51%
- Population Membrane Permeable-Phenotype (%) [4]: 4%
- Population Mitochondria Different-Phenotype (%) [4]: 1%
- Population Mitotic Cells (%) [4]: 78%
- Population Pyknosed Nuclei (%) [4]: 33%
- Population Tubulin-Different-Phenotype (%) [4]: 47%
- Total Cell Count [4]: 128
- Population Apoptotic (%) [5]: 36%
- Population Fragmented Nuclei (%) [5]: 16%
- Population Healthy Nuclei (%) [5]: 70%
- Population Hoechst High Intensity Objects (%) [5]: 0%
- Population Membrane Permeable-Phenotype (%) [5]: 0%
- Population Mitochondria Different-Phenotype (%) [5]: 5%
- Population Mitotic Cells (%) [5]: 63%
- Population Normal (%) [5]: 99%
- Population Pyknosed Nuclei (%) [5]: 12%
- Population Tubulin-Different-Phenotype (%) [5]: 23%
- Total Cell Count [5]: 152
- Population Apoptotic (%) [6]: 47%
- Population Fragmented Nuclei (%) [6]: 40%
- Population Healthy Nuclei (%) [6]: 41%
- Population Hoechst High Intensity Objects (%) [6]: 10%
- Population Membrane Permeable-Phenotype (%) [6]: 4%
- Population Mitochondria Different-Phenotype (%) [6]: 10%
- Population Mitotic Cells (%) [6]: 52%
- Population Normal (%) [6]: 89%
- Population Pyknosed Nuclei (%) [6]: 18%
- Population Tubulin-Different-Phenotype (%) [6]: 60%
- Total Cell Count [6]: 125
- Population Apoptotic (%) [7]: 66%
- Population Fragmented Nuclei (%) [7]: 14%
- Population Healthy Nuclei (%) [7]: 75%
- Population Hoechst High Intensity Objects (%) [7]: 5%
- Population Membrane Permeable-Phenotype (%) [7]: 0%
- Population Mitochondria Different-Phenotype (%) [7]: 3%
- Population Mitotic Cells (%) [7]: 33%
- Population Normal (%) [7]: 94%
- Population Pyknosed Nuclei (%) [7]: 10%
- Population Tubulin-Different-Phenotype (%) [7]: 19%
- Total Cell Count [7]: 189
- Population Apoptotic (%) [8]: 22%
- Population Fragmented Nuclei (%) [8]: 17%
- Population Healthy Nuclei (%) [8]: 53%
- Population Hoechst High Intensity Objects (%) [8]: 6%
- Population Membrane Permeable-Phenotype (%) [8]: 2%
- Population Mitochondria Different-Phenotype (%) [8]: 0%
- Population Mitotic Cells (%) [8]: 77%
- Population Normal (%) [8]: 93%
- Population Pyknosed Nuclei (%) [8]: 28%
- Population Tubulin-Different-Phenotype (%) [8]: 44%
- Total Cell Count [8]: 133
- Population Apoptotic (%) [9]: 76%
- Population Fragmented Nuclei (%) [9]: 22%
- Population Healthy Nuclei (%) [9]: 68%
- Population Hoechst High Intensity Objects (%) [9]: 3%
- Population Membrane Permeable-Phenotype (%) [9]: 0%
- Population Mitochondria Different-Phenotype (%) [9]: 5%
- Population Mitotic Cells (%) [9]: 23%
- Population Normal (%) [9]: 96%
- Population Pyknosed Nuclei (%) [9]: 8%
- Population Tubulin-Different-Phenotype (%) [9]: 26%
- Total Cell Count [9]: 156
- Population Apoptotic (%) [10]: 50%
- Population Fragmented Nuclei (%) [10]: 33%
- Population Healthy Nuclei (%) [10]: 55%
- Population Hoechst High Intensity Objects (%) [10]: 11%
- Population Membrane Permeable-Phenotype (%) [10]: 4%
- Population Mitochondria Different-Phenotype (%) [10]: 7%
- Population Mitotic Cells (%) [10]: 50%
- Population Normal (%) [10]: 88%
- Population Pyknosed Nuclei (%) [10]: 11%
- Population Tubulin-Different-Phenotype (%) [10]: 59%
- Total Cell Count [10]: 136
- Population Apoptotic (%) [11]: 62%
- Population Fragmented Nuclei (%) [11]: 14%
- Population Healthy Nuclei (%) [11]: 72%
- Population Hoechst High Intensity Objects (%) [11]: 1%
- Population Membrane Permeable-Phenotype (%) [11]: 0%
- Population Mitochondria Different-Phenotype (%) [11]: 0%
- Population Mitotic Cells (%) [11]: 37%
- Population Normal (%) [11]: 98%
- Population Pyknosed Nuclei (%) [11]: 13%
- Population Tubulin-Different-Phenotype (%) [11]: 19%
- Total Cell Count [11]: 179
- Population Apoptotic (%) [12]: 42%
- Population Fragmented Nuclei (%) [12]: 27%
- Population Healthy Nuclei (%) [12]: 56%
- Population Hoechst High Intensity Objects (%) [12]: 7%
- Population Membrane Permeable-Phenotype (%) [12]: 10%
- Population Mitochondria Different-Phenotype (%) [12]: 5%
- Population Mitotic Cells (%) [12]: 57%
- Population Normal (%) [12]: 92%
- Population Pyknosed Nuclei (%) [12]: 16%
- Population Tubulin-Different-Phenotype (%) [12]: 47%
- Total Cell Count [12]: 140
